# Source: ChEMBL document CHEMBL4014344, “Discovery of the Soluble Guanylate Cyclase Stimulator Vericiguat (BAY 1021189) for the Treatment of Chronic Heart Failure” (J Med Chem, 2017)
# Activity calls are given as the source filed them. The rule behind the calls is not given here.
# Experiments:
# [1] = Terminal half life in iv dosed Beagle dog blood after 24 hrs by LC-MS analysis; assay type: ADME, organism-based, Canis lupus familiaris; settings: whole blood, read-out: beta t1/2 (converted)
# Summary of the method: (§1)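 Male Wistar rats and female beagle dogs. iv in plasma/DMSO (rat) or H2O/PEG 400/EtOH (dog). Oral gavage in H2O/PEG 400/EtOH for both. Rats jugular-catheterised ≥1 d before dosing. Usually >10 blood samples, at least two after 24 h. Plasma quantified by LC-MS with internal standard. CL, t1/2, Vss and F calculated from plasma curves. Blood clearance via blood/plasma ratio (20 min blood incubation).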
# [2] = Oral bioavailability in Wistar rat administered via oral gavage after 24 hrs by LC-MS analysis; assay type: ADME, organism-based; settings: in vivo; summary of the method: as §1
# [3] = Oral bioavailability in Beagle dog administered via oral gavage after 24 hrs by LC-MS analysis; assay type: ADME, organism-based, Canis lupus familiaris; settings: in vivo; summary of the method: as §1
# Cytochrome P450 2A6 = target: T1, Cytochrome P450 2A6 (Homo sapiens, UniProt P11509); assay: Inhibition of human liver microsomes CYP2A6 using coumarin as substrate; assay type: ADME
# T1 sequence (P11509 whole entry): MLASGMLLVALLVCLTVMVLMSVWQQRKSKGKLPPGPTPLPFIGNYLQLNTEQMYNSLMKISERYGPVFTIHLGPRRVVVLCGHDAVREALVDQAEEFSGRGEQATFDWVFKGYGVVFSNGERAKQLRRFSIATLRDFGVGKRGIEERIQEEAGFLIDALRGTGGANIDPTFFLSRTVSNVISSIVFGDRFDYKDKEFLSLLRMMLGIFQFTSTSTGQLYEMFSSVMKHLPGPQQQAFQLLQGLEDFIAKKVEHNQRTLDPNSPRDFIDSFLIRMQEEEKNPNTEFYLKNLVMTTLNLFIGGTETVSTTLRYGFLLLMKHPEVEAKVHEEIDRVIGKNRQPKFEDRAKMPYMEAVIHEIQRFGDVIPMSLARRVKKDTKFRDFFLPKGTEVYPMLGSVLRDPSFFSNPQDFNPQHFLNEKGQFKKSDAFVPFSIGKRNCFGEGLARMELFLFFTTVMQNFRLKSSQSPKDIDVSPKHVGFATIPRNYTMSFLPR
# Cytochrome P450 2B6 = target: T2, Cytochrome P450 2B6 (Homo sapiens, UniProt P20813); assay: Inhibition of human liver microsomes CYP2B6 using bupropion as substrate; assay type: ADME
# T2 sequence (P20813 whole entry): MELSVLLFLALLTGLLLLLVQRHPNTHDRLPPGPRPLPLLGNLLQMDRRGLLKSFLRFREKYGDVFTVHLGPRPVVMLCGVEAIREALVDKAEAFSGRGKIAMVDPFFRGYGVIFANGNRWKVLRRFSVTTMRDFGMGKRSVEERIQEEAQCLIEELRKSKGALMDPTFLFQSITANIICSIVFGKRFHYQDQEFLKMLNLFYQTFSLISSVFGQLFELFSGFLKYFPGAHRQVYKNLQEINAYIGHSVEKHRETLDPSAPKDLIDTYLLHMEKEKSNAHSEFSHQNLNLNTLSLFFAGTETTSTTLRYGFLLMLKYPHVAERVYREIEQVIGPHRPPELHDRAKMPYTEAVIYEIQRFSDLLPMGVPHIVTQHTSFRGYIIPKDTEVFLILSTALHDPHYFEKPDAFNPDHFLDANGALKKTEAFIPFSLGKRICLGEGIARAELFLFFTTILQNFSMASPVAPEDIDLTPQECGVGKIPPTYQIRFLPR
# Cytochrome P450 2C19 = Cytochrome P450 2C19 (Homo sapiens, UniProt P33261); assay: Inhibition of human liver microsomes CYP2C19 using S-mephenytoin as substrate; assay type: ADME
# Cytochrome P450 3A4 [4] = target: T3, Cytochrome P450 3A4 (Homo sapiens, UniProt P08684); assay: Inhibition of human liver microsomes CYP3A4 using testosterone as substrate; assay type: ADME
# Cytochrome P450 3A4 [5] = target: T3, Cytochrome P450 3A4; assay: Inhibition of human liver microsomes CYP3A4 using testosterone as substrate preincubated with compound followed by substrate addition; assay type: ADME
# Heart = assay: Antihypertensive activity in Wistar Langendorff-perfused heart rat model assessed as reduction in coronary perfusion pressure administered for 20 mins; assay type: functional, tissue-based
# Summary of the method: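 Male Wistar rats (200−250 g) anesthetized with Narcoren 100 mg/kg ip. Excised heart Langendorff-perfused at constant flow 10 mL/min with Krebs−Henseleit buffer gassed with 95% O2/5% CO2. Values expressed as relative change from baseline before compound application.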
# Rattus norvegicus [6] = assay: Antihypertensive activity in L-NAME-treated renin transgenic rat co-expressing RenTG(mRRen2)27 assessed as reduction in plasma ANP levels at 3 to 10 mg/kg administered qd via oral gavage up to 21 days; assay type: functional, organism-based
# Summary of the method: (§2)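 Male RenTG(mRRen2)27 rats, 8 weeks old, given L-NAME in drinking water (50 mg/L) throughout. Randomised to placebo (2 mL/kg qd, n = 20) or 3 and 10 mg/kg/day po by gavage qd (n = 15 per group). Tail-cuff blood pressure on day 0, 7, 14 and 21. Plasma taken at day 22 end. Unpaired t test, mean ± SEM.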
# Rattus norvegicus [7] = assay: Antihypertensive activity in L-NAME-treated renin transgenic rat co-expressing RenTG(mRRen2)27 assessed as reduction in osteopontin expression at 3 to 10 mg/kg administered qd via oral gavage up to 21 days; assay type: functional, organism-based; summary of the method: as §2
# Rattus norvegicus [8] = assay: Effect on mortality in L-NAME-treated renin transgenic rat co-expressing RenTG(mRRen2)27 assessed as increase in survival rate administered qd via oral gavage up to 21 days; assay type: functional
# Summary of the method: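 L-NAME (50 mg/L, drinking water) treated male RenTG(mRRen2)27 rats aged 8 weeks. Placebo (n = 20) or 3 or 10 mg/kg/day by oral gavage qd (n = 15/group). Survival checked on days 1, 8, 15 and at study end (day 22).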
# Rattus norvegicus [9] = assay: Effect on mortality in L-NAME-treated renin transgenic rat co-expressing RenTG(mRRen2)27 assessed as survival rate at 10 mg/kg administered qd via oral gavage up to 21 days (reference value: 25%); assay type: functional; settings: 504 h
# T3 sequence (P08684 whole entry): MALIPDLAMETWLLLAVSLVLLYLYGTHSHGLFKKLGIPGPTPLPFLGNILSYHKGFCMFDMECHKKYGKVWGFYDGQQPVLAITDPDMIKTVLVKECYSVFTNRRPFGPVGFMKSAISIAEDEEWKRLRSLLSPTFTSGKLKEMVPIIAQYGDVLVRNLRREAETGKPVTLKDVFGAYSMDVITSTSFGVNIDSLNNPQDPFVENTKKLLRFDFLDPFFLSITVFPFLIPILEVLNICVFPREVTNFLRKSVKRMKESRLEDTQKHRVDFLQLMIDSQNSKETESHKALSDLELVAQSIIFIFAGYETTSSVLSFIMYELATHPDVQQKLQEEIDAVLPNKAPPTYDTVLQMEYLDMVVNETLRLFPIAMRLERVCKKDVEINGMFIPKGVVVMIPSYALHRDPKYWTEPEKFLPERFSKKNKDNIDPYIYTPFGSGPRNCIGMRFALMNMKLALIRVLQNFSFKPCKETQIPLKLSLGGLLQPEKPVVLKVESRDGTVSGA
# Chain of Cytochrome P450 2C19 (P33261 whole entry): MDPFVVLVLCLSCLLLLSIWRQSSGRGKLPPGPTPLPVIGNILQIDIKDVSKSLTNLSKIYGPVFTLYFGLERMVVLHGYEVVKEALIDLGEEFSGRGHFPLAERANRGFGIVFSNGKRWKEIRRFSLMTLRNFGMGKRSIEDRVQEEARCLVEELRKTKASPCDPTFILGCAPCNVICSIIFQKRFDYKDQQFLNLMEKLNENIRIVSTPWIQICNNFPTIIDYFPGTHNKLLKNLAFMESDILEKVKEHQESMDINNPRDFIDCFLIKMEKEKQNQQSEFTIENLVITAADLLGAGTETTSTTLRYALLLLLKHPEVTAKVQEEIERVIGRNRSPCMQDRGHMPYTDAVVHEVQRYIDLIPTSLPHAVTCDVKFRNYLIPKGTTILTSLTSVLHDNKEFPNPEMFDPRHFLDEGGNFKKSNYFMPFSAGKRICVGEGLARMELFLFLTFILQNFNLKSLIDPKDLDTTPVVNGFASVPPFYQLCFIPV
smiles,measurement,setting,value
COC(=O)Nc1c(N)nc(-c2nn(Cc3ccccc3F)c3ncc(F)cc23)nc1N [VERICIGUAT],half-life,[1],6.2 h
same,bioavailability,[2],65%
same,bioavailability,[3],75%
same,IC50,Cytochrome P450 2A6,> 50 µM
same,IC50,Cytochrome P450 2B6,> 50 µM
same,IC50,Cytochrome P450 2C19,> 50 µM
same,IC50,Cytochrome P450 3A4 [4],> 50 µM
same,IC50,Cytochrome P450 3A4 [5],> 50 µM
same,Activity,Heart,Dose-dependent effect
same,Activity,Rattus norvegicus [6],Active
same,Activity,Rattus norvegicus [7],Active
same,Activity,Rattus norvegicus [8],Dose-dependent effect
same,survival at 10 mg/kg,Rattus norvegicus [9],90%
